Reference: ChEMBL document CHEMBL4673330, “Preparations and antioxidant activities of sesamol and it's derivatives” (Bioorg Med Chem Lett, 2021)

Experiments:
Format in all cases: functional
[1] = Antioxidant activity assessed as superoxide anion radical scavenging rate at 0.2 g/L relative to control
How it was run: (§1)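 Pyrocatechol autoxidation in weak alkaline medium produces a coloured intermediate and superoxide anion; the intermediate absorbs maximally at 320 nm. Scavenging rate was measured at 0.2–1.2 g/L, with sesamol as positive control. Values are means ± SD from at least eight independent experiments, each in triplicate (n = 3), with t-tests (p < 0.05).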

[2] = Antioxidant activity assessed as hydroxyl radical scavenging rate at 0.4 g/L relative to control
How it was run: (§2)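 Hydroxyl radical scavenging was read as absorbance of the reaction solution at 510 nm by a fixed reaction time method. Derivatives were tested at 0.2–1.2 g/L, with sesamol as positive control. Values are means ± SD from at least eight independent experiments, each in triplicate (n = 3), with t-tests (p < 0.05).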

[3] = Antioxidant activity assessed as reduction in lipid peroxidation by measuring antiperoxide-index at 1 g/L by thiobarbituric acid method relative to control; set-up: scale not given: the % may be the effect or the level left
How it was run: (§3)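 Anti-lipid-peroxidation (antiperoxide index, %) was tested at 0.2–1.2 g/L, with sesamol as positive control. Values are means ± SD from at least eight independent experiments, each in triplicate (n = 3), with t-tests (p < 0.05).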

[4] = Antioxidant activity assessed as superoxide anion radical scavenging rate at 0.6 g/L relative to control; how it was run: as §1
[5] = Antioxidant activity assessed as reduction in lipid peroxidation by measuring antiperoxide-index at 0.8 g/L by thiobarbituric acid method relative to control; set-up: scale not given: the % may be the effect or the level left; how it was run: as §3
[6] = Antioxidant activity assessed as reduction of potassium ferricyanide trivalent iron into potassium ferrocyanide bivalent iron and ferrous iron by measuring eliminate efficiency at 1 g/L relative to control; set-up: scale not given: the % may be the effect or the level left
How it was run: (§4)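 Reducing capacity was read as absorbance at 700 nm, where higher absorbance means greater reducing ability. Tested at 0.2–1.2 g/L against sesamol as positive control. Values are means from at least eight independent experiments, each in triplicate (n = 3), with t-tests (p < 0.05).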

[7] = Antioxidant activity assessed as reduction of potassium ferricyanide trivalent iron into potassium ferrocyanide bivalent iron and ferrous iron by measuring eliminate efficiency at 0.8 g/L relative to control; set-up: scale not given: the % may be the effect or the level left; how it was run: as §4
[8] = Antioxidant activity assessed as reduction in lipid peroxidation by measuring antiperoxide-index at 0.6 g/L by thiobarbituric acid method relative to control; set-up: scale not given: the % may be the effect or the level left; how it was run: as §3
[9] = Antioxidant activity assessed as hydroxyl radical scavenging rate at 1 g/L relative to control; how it was run: as §2
[10] = Antioxidant activity assessed as superoxide anion radical scavenging rate at 1 g/L relative to control; how it was run: as §1
[11] = Antioxidant activity assessed as reduction of potassium ferricyanide trivalent iron into potassium ferrocyanide bivalent iron and ferrous iron by measuring eliminate efficiency at 0.6 g/L relative to control; set-up: scale not given: the % may be the effect or the level left; how it was run: as §4
[12] = Antioxidant activity assessed as hydroxyl radical scavenging rate at 0.8 g/L relative to control; how it was run: as §2
[13] = Antioxidant activity assessed as reduction in lipid peroxidation by measuring antiperoxide-index at 0.4 g/L by thiobarbituric acid method relative to control; set-up: scale not given: the % may be the effect or the level left; how it was run: as §3
[14] = Antioxidant activity assessed as reduction of potassium ferricyanide trivalent iron into potassium ferrocyanide bivalent iron and ferrous iron by measuring eliminate efficiency at 0.4 g/L relative to control; set-up: scale not given: the % may be the effect or the level left; how it was run: as §4
[15] = Antioxidant activity assessed as superoxide anion radical scavenging rate at 0.4 g/L relative to control; how it was run: as §1
[16] = Antioxidant activity assessed as reduction in lipid peroxidation by measuring antiperoxide-index at 0.2 g/L by thiobarbituric acid method relative to control; set-up: scale not given: the % may be the effect or the level left; how it was run: as §3
[17] = Antioxidant activity assessed as hydroxyl radical scavenging rate at 0.6 g/L relative to control; how it was run: as §2
[18] = Antioxidant activity assessed as reduction of potassium ferricyanide trivalent iron into potassium ferrocyanide bivalent iron and ferrous iron by measuring eliminate efficiency at 1.2 g/L relative to control; set-up: scale not given: the % may be the effect or the level left; how it was run: as §4
[19] = Antioxidant activity assessed as superoxide anion radical scavenging rate at 1.2 g/L relative to control; how it was run: as §1
[20] = Antioxidant activity assessed as reduction of potassium ferricyanide trivalent iron into potassium ferrocyanide bivalent iron and ferrous iron by measuring eliminate efficiency at 0.2 g/L relative to control; set-up: scale not given: the % may be the effect or the level left; how it was run: as §4
[21] = Antioxidant activity assessed as reduction in lipid peroxidation by measuring antiperoxide-index at 1.2 g/L by thiobarbituric acid method relative to control; set-up: scale not given: the % may be the effect or the level left; how it was run: as §3
[22] = Antioxidant activity assessed as superoxide anion radical scavenging rate at 0.8 g/L relative to control; how it was run: as §1
[23] = Antioxidant activity assessed as hydroxyl radical scavenging rate at 0.2 g/L relative to control; how it was run: as §2
[24] = Antioxidant activity assessed as hydroxyl radical scavenging rate at 1.2 g/L relative to control; how it was run: as §2

SMILES	Activity [1]	Activity [2]	Activity [3]	Activity [4]	Activity [5]	Activity [6]	Activity [7]	Activity [8]	Activity [9]	Activity [10]	Activity [11]	Activity [12]	Activity [13]	Activity [14]	Activity [15]	Activity [16]	Activity [17]	Activity [18]	Activity [19]	Activity [20]	also measured
O=C(Oc1ccc2c(c1)OCO2)c1cc(Cl)ccc1Cl	12.1%	32.6%	74%	52.9%	67.3%	75.3%	68.5%	56.1%	74.2%	69.8%	59%	70.7%	31.1%	31.1%	27.9%	13%	58.9%	76.1%	70.5%	12.9%	Activity [21]: 76.2%; Activity [22]: 63.5%; Activity [23]: 13.6%; Activity [24]: 74.9%
O=c1oc2ccc3c(c2c2ccc(Cl)cc12)OCO3	16.1%	40.8%	94.4%	70.1%	85.8%	93.4%	84.9%	71.5%	92.6%	92.6%	73.2%	88.2%	39.7%	38.5%	36.9%	16.6%	73.5%	94.3%	93.5%	16.1%	Activity [21]: 97.2%; Activity [22]: 84.2%; Activity [23]: 17%; Activity [24]: 93.6%
O=C(Oc1ccc2c(c1)OCO2)c1c(Cl)cccc1Cl	13%	32.7%	80.2%	56.9%	72.9%	83.4%	75.8%	60.8%	76.4%	75%	65.4%	72.7%	33.8%	34.4%	29.9%	14.1%	60.6%	84.3%	75.8%	14.3%	Activity [21]: 82.6%; Activity [22]: 68.2%; Activity [23]: 14%; Activity [24]: 77.1%
Oc1ccc2c(c1)OCO2	12.1%	30.2%	72.8%	52.7%	66.1%	81.9%	75.4%	55.1%	70.8%	69.6%	56.4%	67.4%	30.6%	29.7%	27.8%	12.8%	56.2%	82.6%	70.3%	12.4%	Activity [21]: 74.9%; Activity [22]: 63.3%; Activity [23]: 13%; Activity [24]: 71.5%
O=c1oc2ccc3c(c2c2c(Cl)cccc12)OCO3	15.2%	38.7%	91.1%	66.2%	82.8%	92.7%	84.3%	69%	87.4%	87.4%	72.6%	83.2%	38.4%	38.2%	34.8%	16%	69.3%	93.6%	88.3%	15.9%	Activity [21]: 93.8%; Activity [22]: 79.4%; Activity [23]: 16.1%; Activity [24]: 88.2%
O=c1oc2ccc3c(c2c2cccc(Cl)c12)OCO3	16.3%	40.6%	92.9%	71.3%	84.5%	95.2%	86.5%	70.4%	94.4%	94.1%	74.6%	89.9%	39.1%	39.3%	37.5%	16.3%	74.9%	96.1%	95%	16.4%	Activity [21]: 95.7%; Activity [22]: 85.5%; Activity [23]: 17.3%; Activity [24]: 95.3%
O=C(Oc1ccc2c(c1)OCO2)c1cccc(Cl)c1Cl	10.4%	26.4%	64.4%	45.4%	58.6%	65.5%	59.6%	48.8%	60.4%	59.9%	51.3%	57.5%	27.1%	27%	23.9%	11.3%	47.9%	66.2%	60.5%	11.3%	Activity [21]: 66.4%; Activity [22]: 54.5%; Activity [23]: 11.1%; Activity [24]: 61%
O=C(Oc1ccc2c(c1)OCO2)c1ccc(Cl)cc1Cl	11.4%	30.7%	72.3%	49.7%	65.7%	74.9%	68.1%	54.8%	69.9%	65.6%	58.7%	66.6%	30.4%	30.9%	26.2%	12.7%	55.5%	75.7%	66.3%	12.9%	Activity [21]: 74.5%; Activity [22]: 59.7%; Activity [23]: 12.8%; Activity [24]: 70.6%
O=C(Oc1ccc2c(c1)OCO2)c1ccccc1Cl	13.3%	34.4%	81.1%	57.9%	73.7%	84.7%	77%	61.4%	77.5%	76.5%	66.4%	73.8%	34.1%	34.9%	30.5%	14.2%	61.5%	85.6%	77.2%	14.6%	Activity [21]: 83.5%; Activity [22]: 69.5%; Activity [23]: 14.2%; Activity [24]: 78.2%
O=c1oc2ccc3c(c2c2cc(Cl)ccc12)OCO3	16.6%	42.9%	96.5%	72.5%	87.8%	98.8%	89.9%	73.1%	97.4%	95.7%	77.5%	92.7%	40.6%	40.8%	38.1%	16.9%	77.3%	99.8%	96.7%	17%	Activity [21]: 99.4%; Activity [22]: 87%; Activity [23]: 17.9%; Activity [24]: 98.3%
O=c1oc2ccc3c(c2c2ccccc12)OCO3	15.6%	38.9%	90%	68.3%	81.8%	89.8%	81.6%	68.2%	87.4%	90.2%	70.4%	83.2%	37.9%	37%	35.9%	15.8%	69.3%	90.7%	91.1%	15.4%	Activity [21]: 92.7%; Activity [22]: 82%; Activity [23]: 16.1%; Activity [24]: 88.2%
